The results in this text go back to ChEMBL document CHEMBL4033794, “Discovery of Trifluoromethyl Glycol Carbamates as Potent and Selective Covalent Monoacylglycerol Lipase (MAGL) Inhibitors for Treatment of Neuroinflammation” (J Med Chem, 2018).

Series [1] is described as follows: Ratio of unbound AUClast in C57BL6J mouse brain to plasma at 1 mg/kg, sc measured up to 24 hrs post dose by HPLC-MS/MS analysis. The conditions noted are these: brain and plasma.
Series [2] in a line: Unbound fraction in C57BL6J mouse brain at 1 mg/kg, sc measured up to 24 hrs post dose by HPLC-MS/MS analysis. It counts as ADME, organism-based.
In series [3] the target is T1, CES1 (liver carboxylesterase 1) (Homo sapiens, UniProt P23141).
T1 sequence (P23141 whole entry): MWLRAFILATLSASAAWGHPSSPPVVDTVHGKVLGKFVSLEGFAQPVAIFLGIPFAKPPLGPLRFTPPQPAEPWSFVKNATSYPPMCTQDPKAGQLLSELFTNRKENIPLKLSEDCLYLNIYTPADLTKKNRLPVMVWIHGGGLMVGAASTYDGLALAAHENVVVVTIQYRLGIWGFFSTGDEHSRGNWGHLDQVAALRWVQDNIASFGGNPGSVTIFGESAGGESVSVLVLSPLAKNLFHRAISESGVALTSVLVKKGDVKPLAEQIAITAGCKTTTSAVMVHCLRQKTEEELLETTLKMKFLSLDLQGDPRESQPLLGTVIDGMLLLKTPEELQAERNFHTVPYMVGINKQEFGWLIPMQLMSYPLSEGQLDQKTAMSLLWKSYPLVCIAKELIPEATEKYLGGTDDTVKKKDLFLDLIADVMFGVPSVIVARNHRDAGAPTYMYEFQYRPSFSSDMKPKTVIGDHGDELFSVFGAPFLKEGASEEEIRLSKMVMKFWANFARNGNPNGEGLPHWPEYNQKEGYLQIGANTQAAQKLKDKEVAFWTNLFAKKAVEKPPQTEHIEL
As to the kind of experiment: Inhibition of human CES1 at 10 uM. An outline of the steps:
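Panel of 42 human serine hydrolases, each exposed to inhibitor at 10 µM; activity expressed as percent inhibition.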

For `O=C(O[C@H](CO)C(F)(F)F)N1C[C@@H]2[C@H](C1)[C@H]2c1ccn(-c2ccc(F)cc2)n1`, in series [1], the Kp uu at 24 h came out at 1.4. This compound showed a fraction unbound at 24 h in series [2] of 0.00775. Moreover, in series [3], at 10 µM the inhibition was 80%.

As usually defined, the fraction unbound is the share of the substance not bound to proteins or other matrix. Higher therefore signals much free substance. The inhibition is the drop in the measured response relative to a control, in per cent. Read a high inhibition as strong suppression.
